Results as given in ChEMBL document CHEMBL1155700, “Cancer chemopreventive agents. New depsidones from Garcinia plants” (J Nat Prod, 2001).

Legend:
[1] = tested on: Raji; experiment: Inhibition of 12-O-tetradecanoylphorbol-13-acetate-induced EBV-early antigen activation in human Raji cells assessed as EA activation at 1000 molar ratio after 48 hrs relative to TPA; assay type: cell-based; set-up: scale not given: the % may be the effect or the level left; conditions: human gammaherpesvirus 4
Method in brief: (§1)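 Raji cells at 10⁶ cells/mL were resuspended in RPMI 1640/10% FCS containing 4 mM n-butyric acid inducer, 32 pmol TPA (20 ng/mL) and 32, 16, 3.2 or 0.32 nmol compound (DMSO), then held 48 h at 37 °C. EA-positive cells were scored blind, at least 500 cells per assay. Activation is expressed as % of the TPA-only positive control (100%), mean ± SD. IC50 is given as mol ratio/TPA.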

[2] = tested on: Raji; experiment: Inhibition of 12-O-tetradecanoylphorbol-13-acetate-induced EBV-early antigen activation in human Raji cells assessed as EA activation at 10 molar ratio after 48 hrs relative to TPA; assay type: cell-based; set-up: scale not given: the % may be the effect or the level left; conditions: human gammaherpesvirus 4; method in brief: as §1
[3] = Inhibition of 12-O-tetradecanoylphorbol-13-acetate-induced EBV-early antigen activation in human Raji cells assessed as EA activation per 32 pmol TPA after 48 hrs; assay type: cell-based, human gammaherpesvirus 4; method in brief: as §1
[4] = tested on: Raji; experiment: Inhibition of 12-O-tetradecanoylphorbol-13-acetate-induced EBV-early antigen activation in human Raji cells assessed as EA activation at 500 molar ratio after 48 hrs relative to TPA; assay type: cell-based; set-up: scale not given: the % may be the effect or the level left; conditions: human gammaherpesvirus 4; method in brief: as §1
[5] = tested on: Raji; experiment: Inhibition of 12-O-tetradecanoylphorbol-13-acetate-induced EBV-early antigen activation in human Raji cells assessed as EA activation at 100 molar ratio after 48 hrs relative to TPA; assay type: cell-based; set-up: scale not given: the % may be the effect or the level left; conditions: human gammaherpesvirus 4; method in brief: as §1
[6] = Cytotoxicity against human Raji cells assessed as cell viability at 1000 molar ratio after 48 hrs by trypan blue staining relative to TPA; assay type: cell-based; conditions: read-out: Activity
Method in brief: (§2)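 Raji cells grown to 10⁶ cells/mL, pelleted, resuspended in RPMI 1640 with 10% FCS, 4 mM n-butyric acid, 32 pmol TPA (20 ng/mL in DMSO) plus test compound in DMSO (0.32–32 nmol; mole ratio to TPA 10–1000). After 48 h at 37 °C, cell number and viability were counted on a hemocytometer by Trypan Blue exclusion. At least 60% viability was required for valid EA data.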

[7] = Cytotoxicity against human Raji cells assessed as cell viability at 500 molar ratio after 48 hrs by trypan blue staining relative to TPA; assay type: cell-based; conditions: read-out: Activity; method in brief: as §2
[8] = Cytotoxicity against human Raji cells assessed as cell viability at 100 molar ratio after 48 hrs by trypan blue staining relative to TPA; assay type: cell-based; conditions: read-out: Activity; method in brief: as §2
[9] = Cytotoxicity against human Raji cells assessed as cell viability at 10 molar ratio after 48 hrs by trypan blue staining relative to TPA; assay type: cell-based; conditions: read-out: Activity; method in brief: as §2

For `CC1=C(/C=C/C(C)=C/C=C/C(C)=C/C=C/C=C(C)/C=C/C=C(C)/C=C/C2=C(C)CCCC2(C)C)C(C)(C)CCC1` [BETA CAROTENE], the Activity [1] was 9.1%, the Activity [2] was 100% and the IC50 [3] was 400 molar ratio.
`COc1c(O)cc2c(c1CC=C(C)C)OC(=O)c1c(cc(O)c(CC=C(C)C)c1O)O2` [GARCINISIDONE A] showed an Activity [1] of 0%, an Activity [4] of 44.2% and an Activity [5] of 78.3%. It also gave an Activity [2] of 91.6%, an IC50 [3] of 365 molar ratio and a viability at 48 h, 1000 molar ratio relative to TPA [6] of 70%. It also gave a viability at 48 h, 500 molar ratio relative to TPA [7] greater than 80%, a viability at 48 h, 100 molar ratio relative to TPA [8] greater than 80% and a viability at 48 h, 10 molar ratio relative to TPA [9] greater than 80%.
Molecule `COc1c(O)cc2c(c1CC=C(C)C)OC(=O)c1c(cc3c(c1O)C=CC(C)(C)O3)O2` [GARCINISIDONE B] has an Activity [1] of 0%, an Activity [4] of 50.6% and an Activity [5] of 81.7%. It also gave an Activity [2] of 100%, an IC50 [3] of 410 molar ratio and a viability at 48 h, 1000 molar ratio relative to TPA [6] of 70%. It also gave a viability at 48 h, 500 molar ratio relative to TPA [7] greater than 80%, a viability at 48 h, 100 molar ratio relative to TPA [8] greater than 80% and a viability at 48 h, 10 molar ratio relative to TPA [9] greater than 80%.
For `CC(C)=CCc1c2c(c(O)c3c1Oc1cc(O)c4c(c1OC3=O)C=CC(C)(C)O4)C=CC(C)(C)O2` [GARCINISIDONE C], the Activity [1] was 0%, the Activity [4] was 41.8% and the Activity [5] was 72.2%. The Activity [2] was 93.5%, the IC50 [3] was 370 molar ratio and the viability at 48 h, 1000 molar ratio relative to TPA [6] was 70%. For the same molecule, the viability at 48 h, 500 molar ratio relative to TPA [7] was greater than 80%, the viability at 48 h, 100 molar ratio relative to TPA [8] was greater than 80% and the viability at 48 h, 10 molar ratio relative to TPA [9] was greater than 80%.
With `CC(C)=CCc1c(O)c2c(c3c1OC(C)(C)C=C3)Oc1cc(O)c3c(c1OC2=O)C=CC(C)(C)O3` [GARCINISIDONE D] the Activity [1] was 0%, the Activity [4] was 40.4% and the Activity [5] was 72%. It also gave an Activity [2] of 92.8%, an IC50 [3] of 360 molar ratio and a viability at 48 h, 1000 molar ratio relative to TPA [6] of 60%. The viability at 48 h, 500 molar ratio relative to TPA [7] was greater than 80%, the viability at 48 h, 100 molar ratio relative to TPA [8] was greater than 80% and the viability at 48 h, 10 molar ratio relative to TPA [9] was greater than 80%.
`CC(C)=CCc1c(O)c(CC=C(C)C)c2c(c1O)C(=O)Oc1c(cc(O)c3c1C=CC(C)(C)O3)O2` [GARCINISIDONE E] showed an Activity [1] of 0%, an Activity [4] of 40% and an Activity [5] of 71.1%. It also gave an Activity [2] of 90.2%, an IC50 [3] of 350 molar ratio and a viability at 48 h, 1000 molar ratio relative to TPA [6] of 70%. For the same molecule, the viability at 48 h, 500 molar ratio relative to TPA [7] was greater than 80%, the viability at 48 h, 100 molar ratio relative to TPA [8] was greater than 80% and the viability at 48 h, 10 molar ratio relative to TPA [9] was greater than 80%.
